# Experimental data from ChEMBL document CHEMBL1127677, “The novel Ins(1,4,5)P3 analogue 3-amino-3-deoxy-Ins(1,4,5)P3: a pH-dependent Ins(1,4,5)P3 receptor partial agonist in SH-SY5Y neuroblastoma cells” (J Med Chem, 1994).
# Experiments:
# [1] = Calcium mobilization in saponin permeabilised SH-SY5Y neuroblastoma cells at a pH of 7.2; assay type: functional, cell-based; conditions: Homo sapiens
# Outline: (§1)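 SH-SY5Y cells were preloaded with 45Ca2+ and permeabilized with saponin. Release from Ins(1,4,5)P3-sensitive stores was measured in cytosolic-like buffer at pH 6.8, 7.2 or 7.6, at 20–22 °C. Release was normalized to 100% using 30 μM Ins(1,4,5)P3 as an internal standard in each experiment. EC50 from curve fitting, mean ± sem, n = 4.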
# [2] = molecular target: T1, Type 1 InsP3 receptor isoform S2 (Sus scrofa, UniProt P79248); assay: Binding affinity against IP3 receptor in pig cerebellar membranes at a pH of 6.8 using [3H]Ins(1,4,5)P3 as the radioligand.; assay type: cell membranes, Cerebellum, Membrane
# Outline: (§2)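 [3H]Ins(1,4,5)P3 displacement using pig cerebellar P2 membranes, assayed at pH 6.8. Buffer: 25 mM Tris/maleate, 5 mM NaHCO3, 1 mM EDTA, 0.25 mM DTT. Increasing ligand concentrations were incubated with 1.5 nM radioligand and about 70 μg membrane protein for 30 min at 4 °C. Bound ligand was separated by centrifugation. Nonspecific binding was taken with 10 μM Ins(1,4,5)P3. IC50 from curve fitting, mean ± sem, n = 3.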
# [3] = Calcium mobilization in saponin permeabilised SH-SY5Y neuroblastoma cells at a pH of 7.6; assay type: functional, cell-based; conditions: Homo sapiens; outline: as §1
# [4] = Calcium mobilization in saponin permeabilised SH-SY5Y neuroblastoma cells at a pH of 6.8; assay type: functional, cell-based; conditions: Homo sapiens; outline: as §1
# [5] = molecular target: T1, Type 1 InsP3 receptor isoform S2; assay: Binding affinity against IP3 receptor in pig cerebellar membranes at a pH of 7.6 using [3H]Ins(1,4,5)P3 as the radioligand.; assay type: cell membranes, Cerebellum, Membrane
# Outline: as §2, with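 “7.6.” for “6.8.”, “50” for “70”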
# T1 sequence (P79248 whole entry, canonical isoform): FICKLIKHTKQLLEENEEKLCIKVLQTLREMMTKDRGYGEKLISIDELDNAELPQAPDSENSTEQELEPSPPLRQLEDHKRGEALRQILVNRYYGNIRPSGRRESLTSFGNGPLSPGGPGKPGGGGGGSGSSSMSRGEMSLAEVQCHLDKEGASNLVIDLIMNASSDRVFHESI
Compound,EC50 [1],IC50 [2],EC50 [3],EC50 [4],IC50 [5]
OC1C(O)C(OP(O)(O)=S)C(OP(O)(O)=S)C(O)C1OP(O)(O)=S (stereo unspecified),52 nM,78 nM,107 nM,255 nM,61 nM
OC1C(OP(O)(O)=S)C(O)C(OP(O)(O)=S)C(OP(O)(O)=S)C1OP(O)(O)=S (stereo unspecified),,,,5320 nM,
NC1C(O)C(OP(=O)(O)O)C(O)C(OP(=O)(O)O)C1OP(=O)(O)O (stereo unspecified),1070 nM,9110 nM,1490 nM,3680 nM,5650 nM
